The text below walks through data of ChEMBL document CHEMBL1145482, “Acquired echinocandin resistance in a Candida krusei isolate due to modification of glucan synthase” (Antimicrob Agents Chemother, 2007).

Molecules are shown by their SMILES. ≈ marks a conversion by molar mass, not a printed value. *1 amine or outer side, *2 acyl side, *3 side chain or, on linkers, in order; H or OH if unused. Where a SMILES comes first, the peptide text is derived from it. Bridges are numbered along the chain shown (N, C = ends). [ ]: non-standard residue; d: D form. The star is where a group is joined. hTyr(3S-OH,4S-OH,3'-OSO3H) = N[C@H](C(=O)O)[C@H](O)[C@@H](O)c1ccc(O)c(OS(=O)(=O)O)c1; pTerphenylCO(4''-OnC5H11) = CCCCCOc1ccc(-c2ccc(-c3ccc(C(=O)*)cc3)cc2)cc1; Orn(4R-OH,5R-OH) = O=C([C@H](C[C@@H](O)[C@@H](O)N[*:3])N[*:1])[*:2]; hTyr(3S-OH,4S-OH) = N[C@H](C(=O)O)[C@H](O)[C@@H](O)c1ccc(O)cc1; Pro(3S-OH,4S-Me) = C[C@H]1CN[C@H](C(=O)O)[C@H]1O; X1 = CCCCCOc1ccc(-c2cc(-c3ccc(C(=O)*)cc3)no2)cc1; Gln(3R-OH) = NC(=O)C[C@@H](O)[C@H](N)C(=O)O; Hyp = O=C(O)[C@@H]1C[C@@H](O)CN1

The subject of experiment [1] is Pichia kudriavzevii. Nature of the experiment: Antifungal activity against Candida krusei 98 isolate from acute myelogenous leukemia patient by broth microdilution method. The format is functional. Background: Broth dilution looks for growth in wells or tubes with falling amounts of substance.
Experiment [2] relates to Pichia kudriavzevii. Nature of the experiment: Antifungal activity against FKS1 T2080K mutation containing Candida krusei 100 isolate from acute myelogenous leukemia patient by broth microdilution method. The format is functional.
In experiment [3] the test system is Pichia kudriavzevii. The experiment is described as follows: Ratio of MIC of FKS1 T2080K mutation containing Candida krusei 100 isolate to MIC of Candida krusei 98 isolate from acute myelogenous leukemia patient by broth microdilution method. The format is functional.
Experiment [4] concerns the target 1,3-beta-D-glucan synthase subunit (Pichia kudriavzevii, UniProt Q4U2W2, F655C). Nature of the experiment: Inhibition of FKS1 T2080K mutant from Candida krusei 100 isolate. In short, it runs like this: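 Glucan synthase enzyme complex isolated from posttreatment strain Ck-100. Caspofungin titrated against the enzyme. Inhibition curve fitted with a two-site competition algorithm to give IC50 in ng/ml.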

Experiment [5] addresses 1,3-beta-D-glucan synthase subunit (Pichia kudriavzevii, UniProt Q4U2W2). Nature of the experiment: Inhibition of FKS1 from Candida krusei 98 isolate. In short, it runs like this: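 Glucan synthase enzyme complex isolated from the pretreatment clinical strain Ck-98 and titrated with the echinocandin. Inhibition curves were fitted with a sigmoidal variable-slope dose-response model to give IC50 in ng/ml.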

Chain of 1,3-beta-D-glucan synthase subunit (Pichia kudriavzevii, UniProt Q4U2W2, F655C) (Q4U2W2 entry or part of it F655C): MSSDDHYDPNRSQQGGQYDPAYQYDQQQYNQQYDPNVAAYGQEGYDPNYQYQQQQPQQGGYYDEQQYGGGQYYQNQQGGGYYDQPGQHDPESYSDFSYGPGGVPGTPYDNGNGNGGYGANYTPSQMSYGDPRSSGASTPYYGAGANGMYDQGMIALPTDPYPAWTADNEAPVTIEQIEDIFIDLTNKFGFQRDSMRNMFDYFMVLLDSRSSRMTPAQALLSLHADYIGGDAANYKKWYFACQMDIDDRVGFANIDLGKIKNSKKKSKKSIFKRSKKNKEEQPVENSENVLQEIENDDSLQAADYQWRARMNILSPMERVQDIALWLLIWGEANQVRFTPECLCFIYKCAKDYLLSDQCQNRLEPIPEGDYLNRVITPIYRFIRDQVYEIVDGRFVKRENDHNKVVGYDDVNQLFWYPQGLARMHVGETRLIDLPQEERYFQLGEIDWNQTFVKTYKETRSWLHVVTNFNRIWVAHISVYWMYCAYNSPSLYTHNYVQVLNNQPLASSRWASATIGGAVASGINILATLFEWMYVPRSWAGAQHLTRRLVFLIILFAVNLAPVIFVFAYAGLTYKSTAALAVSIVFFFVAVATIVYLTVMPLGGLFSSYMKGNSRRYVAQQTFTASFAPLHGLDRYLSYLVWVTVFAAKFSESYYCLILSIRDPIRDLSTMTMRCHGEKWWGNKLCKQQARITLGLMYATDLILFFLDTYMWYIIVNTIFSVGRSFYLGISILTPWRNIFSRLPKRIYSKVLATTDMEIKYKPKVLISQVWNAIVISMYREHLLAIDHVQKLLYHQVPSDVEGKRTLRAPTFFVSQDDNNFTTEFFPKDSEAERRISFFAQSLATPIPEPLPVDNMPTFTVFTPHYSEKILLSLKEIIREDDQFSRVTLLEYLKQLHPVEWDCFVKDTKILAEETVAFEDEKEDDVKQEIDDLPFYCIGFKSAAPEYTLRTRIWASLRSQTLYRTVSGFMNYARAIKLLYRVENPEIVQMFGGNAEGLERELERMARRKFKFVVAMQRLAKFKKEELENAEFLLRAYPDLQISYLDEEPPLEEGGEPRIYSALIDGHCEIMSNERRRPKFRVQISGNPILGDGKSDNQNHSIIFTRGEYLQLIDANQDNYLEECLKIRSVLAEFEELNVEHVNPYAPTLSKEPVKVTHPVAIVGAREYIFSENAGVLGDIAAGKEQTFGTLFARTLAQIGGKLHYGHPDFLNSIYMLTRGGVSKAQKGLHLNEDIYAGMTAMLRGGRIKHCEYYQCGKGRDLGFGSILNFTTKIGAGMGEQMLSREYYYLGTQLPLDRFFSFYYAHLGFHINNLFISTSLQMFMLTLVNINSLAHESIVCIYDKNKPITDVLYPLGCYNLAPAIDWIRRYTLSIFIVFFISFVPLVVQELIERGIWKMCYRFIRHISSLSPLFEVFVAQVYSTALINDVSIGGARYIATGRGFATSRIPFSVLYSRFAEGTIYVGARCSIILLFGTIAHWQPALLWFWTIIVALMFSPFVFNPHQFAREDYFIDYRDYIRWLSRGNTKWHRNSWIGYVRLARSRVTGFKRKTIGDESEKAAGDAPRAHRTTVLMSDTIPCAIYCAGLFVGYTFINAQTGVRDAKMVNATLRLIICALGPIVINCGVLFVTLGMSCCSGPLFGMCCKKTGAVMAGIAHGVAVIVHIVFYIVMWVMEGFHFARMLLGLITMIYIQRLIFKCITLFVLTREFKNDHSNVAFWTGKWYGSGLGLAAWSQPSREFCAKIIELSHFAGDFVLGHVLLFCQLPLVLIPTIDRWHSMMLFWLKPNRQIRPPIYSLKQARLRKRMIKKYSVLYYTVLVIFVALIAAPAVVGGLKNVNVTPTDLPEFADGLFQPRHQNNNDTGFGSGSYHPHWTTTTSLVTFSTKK
Chain of 1,3-beta-D-glucan synthase subunit (Pichia kudriavzevii, UniProt Q4U2W2) (Q4U2W2 whole entry): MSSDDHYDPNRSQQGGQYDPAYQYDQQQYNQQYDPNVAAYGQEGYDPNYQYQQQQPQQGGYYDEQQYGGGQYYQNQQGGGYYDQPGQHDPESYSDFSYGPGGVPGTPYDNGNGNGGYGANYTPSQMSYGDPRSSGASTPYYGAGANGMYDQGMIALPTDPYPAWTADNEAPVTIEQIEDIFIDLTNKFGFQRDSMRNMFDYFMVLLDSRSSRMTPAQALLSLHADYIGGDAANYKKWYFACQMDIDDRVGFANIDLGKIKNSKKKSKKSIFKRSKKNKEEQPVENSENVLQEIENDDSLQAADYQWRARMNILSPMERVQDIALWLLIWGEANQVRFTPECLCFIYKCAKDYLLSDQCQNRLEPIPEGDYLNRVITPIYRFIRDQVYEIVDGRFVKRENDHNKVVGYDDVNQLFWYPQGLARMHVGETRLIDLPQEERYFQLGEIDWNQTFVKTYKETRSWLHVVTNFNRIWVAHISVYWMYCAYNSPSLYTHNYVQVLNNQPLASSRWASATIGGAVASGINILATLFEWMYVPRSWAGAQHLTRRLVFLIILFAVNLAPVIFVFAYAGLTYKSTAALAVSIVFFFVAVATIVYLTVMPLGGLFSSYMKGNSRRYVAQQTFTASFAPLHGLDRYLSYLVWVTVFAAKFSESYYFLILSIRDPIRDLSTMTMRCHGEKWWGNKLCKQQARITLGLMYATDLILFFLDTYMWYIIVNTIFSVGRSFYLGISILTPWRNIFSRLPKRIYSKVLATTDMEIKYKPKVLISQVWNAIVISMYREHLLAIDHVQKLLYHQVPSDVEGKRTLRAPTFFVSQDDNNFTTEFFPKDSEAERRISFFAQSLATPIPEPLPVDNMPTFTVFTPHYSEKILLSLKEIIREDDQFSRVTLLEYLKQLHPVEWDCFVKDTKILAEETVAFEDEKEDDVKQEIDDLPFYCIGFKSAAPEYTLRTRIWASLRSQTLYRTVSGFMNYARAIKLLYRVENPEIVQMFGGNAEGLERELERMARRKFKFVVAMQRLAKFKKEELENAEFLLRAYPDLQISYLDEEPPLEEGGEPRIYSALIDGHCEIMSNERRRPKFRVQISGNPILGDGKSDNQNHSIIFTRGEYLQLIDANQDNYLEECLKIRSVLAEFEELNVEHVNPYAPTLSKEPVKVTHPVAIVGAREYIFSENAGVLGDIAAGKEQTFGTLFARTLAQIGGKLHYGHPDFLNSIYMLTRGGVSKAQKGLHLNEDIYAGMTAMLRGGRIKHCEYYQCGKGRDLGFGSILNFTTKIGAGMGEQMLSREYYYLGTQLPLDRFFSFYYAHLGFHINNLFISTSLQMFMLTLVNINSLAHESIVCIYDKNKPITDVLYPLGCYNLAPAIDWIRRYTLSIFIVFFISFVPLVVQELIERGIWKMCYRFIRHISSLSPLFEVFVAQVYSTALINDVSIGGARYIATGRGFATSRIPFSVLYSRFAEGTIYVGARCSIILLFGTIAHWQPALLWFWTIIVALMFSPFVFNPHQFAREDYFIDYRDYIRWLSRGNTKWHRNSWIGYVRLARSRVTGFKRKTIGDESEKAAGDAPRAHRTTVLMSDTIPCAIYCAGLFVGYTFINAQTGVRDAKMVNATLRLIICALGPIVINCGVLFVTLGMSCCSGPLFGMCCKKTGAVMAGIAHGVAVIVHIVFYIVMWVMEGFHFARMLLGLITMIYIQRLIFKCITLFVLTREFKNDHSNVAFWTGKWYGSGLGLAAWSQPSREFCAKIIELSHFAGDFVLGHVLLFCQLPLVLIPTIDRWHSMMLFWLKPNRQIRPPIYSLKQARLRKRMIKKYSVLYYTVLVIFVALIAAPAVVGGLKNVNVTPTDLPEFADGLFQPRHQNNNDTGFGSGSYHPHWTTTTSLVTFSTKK

One may read the MIC as the smallest concentration in the dilution series that meets the test's criterion for growth inhibition. Higher therefore signals a less susceptible organism. In the case of `CCCCCOc1ccc(-c2cc(-c3ccc(C(=O)N[C@H]4C[C@@H](O)[C@@H](O)NC(=O)[C@@H]5[C@@H](O)[C@@H](C)CN5C(=O)[C@H]([C@H](O)CC(N)=O)NC(=O)[C@H]([C@H](O)[C@@H](O)c5ccc(O)c(OS(=O)(=O)O)c5)NC(=O)[C@@H]5C[C@@H](O)CN5C(=O)[C@H]([C@@H](C)O)NC4=O)cc3)no2)cc1` [MICAFUNGIN] (X1-[Orn(4R-OH,5R-OH)]T[Hyp][hTyr(3S-OH,4S-OH,3'-OSO3H)][Gln(3R-OH)][Pro(3S-OH,4S-Me)]; lactam 1-C), the MIC was found to be 0.25 µg/mL (≈ 0.197 µM) in the experiment with Pichia kudriavzevii [1] and 4 µg/mL (≈ 3.15 µM) in the experiment with Pichia kudriavzevii [2]. Also, the Ratio in the experiment on Pichia kudriavzevii [3] is 16.

Usually IC50 stands for the concentration that inhibits the measured activity by half. A higher IC50 goes with lower potency. As to `CC[C@H](C)C[C@H](C)CCCCCCCCC(=O)N[C@H]1C[C@@H](O)[C@@H](NCCN)NC(=O)[C@@H]2[C@@H](O)CCN2C(=O)[C@H]([C@H](O)CCN)NC(=O)[C@H]([C@H](O)[C@@H](O)c2ccc(O)cc2)NC(=O)[C@@H]2C[C@@H](O)CN2C(=O)[C@H]([C@@H](C)O)NC1=O` [CASPOFUNGIN], the MIC in the experiment on Pichia kudriavzevii [1] came to 0.25 µg/mL (≈ 0.229 µM); in the experiment with Pichia kudriavzevii [2], 8 µg/mL (≈ 7.32 µM). Also, the IC50 in experiment [4] was 3.61 µM; in experiment [5], 6.22 nM. Further, the Ratio with Pichia kudriavzevii [3] was determined as 32.

Take `CCCCCOc1ccc(-c2ccc(-c3ccc(C(=O)N[C@H]4C[C@@H](O)[C@@H](O)NC(=O)[C@@H]5[C@@H](O)[C@@H](C)CN5C(=O)[C@H]([C@@H](C)O)NC(=O)[C@H]([C@H](O)[C@@H](O)c5ccc(O)cc5)NC(=O)[C@@H]5C[C@@H](O)CN5C(=O)[C@H]([C@@H](C)O)NC4=O)cc3)cc2)cc1` [ANIDULAFUNGIN] ({pTerphenylCO(4''-OnC5H11)}-[Orn(4R-OH,5R-OH)]T[Hyp][hTyr(3S-OH,4S-OH)]T[Pro(3S-OH,4S-Me)]; lactam 1-C): the MIC was determined as 0.25 µg/mL (≈ 0.219 µM) in the experiment with Pichia kudriavzevii [1] and 4 µg/mL (≈ 3.51 µM) against Pichia kudriavzevii [2]. Further, the Ratio with Pichia kudriavzevii [3] is on record as 16.
